Test results taken from ChEMBL document CHEMBL5032510, “Identification of Novel Fused Heteroaromatics-Based MALT1 Inhibitors by High-Throughput Screening to Treat B Cell Lymphoma” (J Med Chem, 2021).
Calls of active or inactive are those of the source. No cut-off for these calls is given here.

Legend:
[1] = Clearance in CD-1 mouse at 1 mg/kg, iv by LC-MS/MS analysis; type: ADME, organism-based; conditions: in vivo
Outline: (§1)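 Compound formulated in 5% DMSO + 5% Tween-80 in 90% saline and given to male ICR (CD-1) mice (n = 9) at 10 mg/kg po, 1 mg/kg ip or 1 mg/kg iv. Blood was drawn via the jugular vein at set time points and held on ice. Plasma was separated by centrifugation and stored at −80 °C before PK parameters were derived.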

[2] = Drug concentration in tumor of NCG mouse xenografted with human TMD8 cells at 30 mg/kg/day, ip measured after 13 days; type: ADME, organism-based, Neoplasm; conditions: time 13 day, read-out: Drug uptake
Outline: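 TMD8 cells (5 × 10⁶) were implanted subcutaneously into the right flank of 6-week-old female NCG mice. At day 10, when tumors were palpable, mice were randomized into groups of eight. Dosing was ip at 30 mg/kg for 13 consecutive days; controls received HPBCD (20% PEG 400) ip. TGI was based on mean tumor weight of treated versus control groups. Intratumoral drug level was measured after 13 days of dosing.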

[3] = Induction of apoptosis in human HBL1 cells assessed as viable cells at 10 uM measured after 24 hrs by Annexin V-FITC/ Propidium iodide staining based flow cytometry (reference value: 88.1%); type: functional; conditions: read-out: Activity
[4] = Induction of apoptosis in human HBL1 cells assessed as early apoptotic cells at 5 uM measured after 24 hrs by Annexin V-FITC/ Propidium iodide staining based flow cytometry (reference value: 4.85%); type: functional
[5] = Induction of apoptosis in human HBL1 cells assessed as early apoptotic cells at 10 uM measured after 24 hrs by Annexin V-FITC/ Propidium iodide staining based flow cytometry (reference value: 4.85%); type: functional
[6] = Induction of apoptosis in human HBL1 cells assessed as late apoptotic cells at 5 uM measured after 24 hrs by Annexin V-FITC/ Propidium iodide staining based flow cytometry (reference value: 4.77%); type: functional
[7] = Induction of apoptosis in human HBL1 cells assessed as dead cells at 2 uM measured after 24 hrs by Annexin V-FITC/ Propidium iodide staining based flow cytometry (reference value: 2.32%); type: functional
[8] = Induction of apoptosis in human HBL1 cells assessed as dead cells at 5 uM measured after 24 hrs by Annexin V-FITC/ Propidium iodide staining based flow cytometry (reference value: 2.32%); type: functional
[9] = Induction of apoptosis in human HBL1 cells assessed as dead cells at 10 uM measured after 24 hrs by Annexin V-FITC/ Propidium iodide staining based flow cytometry (reference value: 2.32%); type: functional
[10] = test system: TMD8; assay: Induction of apoptosis in human TMD8 cells assessed as viable cells at 10 uM measured after 24 hrs by Annexin V-FITC/ Propidium iodide staining based flow cytometry (reference value: 90.8%); type: functional; conditions: read-out: Activity
[11] = test system: TMD8; assay: Induction of apoptosis in human TMD8 cells assessed as early apoptotic cells at 5 uM measured after 24 hrs by Annexin V-FITC/ Propidium iodide staining based flow cytometry (reference value: 6.97%); type: functional
[12] = test system: TMD8; assay: Induction of apoptosis in human TMD8 cells assessed as late apoptotic cells at 2 uM measured after 24 hrs by Annexin V-FITC/ Propidium iodide staining based flow cytometry (reference value: 2.19%); type: functional
[13] = test system: TMD8; assay: Induction of apoptosis in human TMD8 cells assessed as dead cells at 2 uM measured after 24 hrs by Annexin V-FITC/ Propidium iodide staining based flow cytometry (reference value: 0%); type: functional
[14] = test system: TMD8; assay: Induction of apoptosis in human TMD8 cells assessed as dead cells at 5 uM measured after 24 hrs by Annexin V-FITC/ Propidium iodide staining based flow cytometry (reference value: 0 %); type: functional
[15] = test system: OCI-Ly1; assay: Induction of apoptosis in human OCI-Ly1 cells assessed as early apoptotic cells at 2 uM measured after 24 hrs by Annexin V-FITC/ Propidium iodide staining based flow cytometry (reference value: 1.29%); type: functional
[16] = test system: OCI-Ly1; assay: Induction of apoptosis in human OCI-Ly1 cells assessed as early apoptotic cells at 5 uM measured after 24 hrs by Annexin V-FITC/ Propidium iodide staining based flow cytometry (reference value: 1.29%); type: functional
[17] = test system: OCI-Ly1; assay: Induction of apoptosis in human OCI-Ly1 cells assessed as late apoptotic cells at 5 uM measured after 24 hrs by Annexin V-FITC/ Propidium iodide staining based flow cytometry (reference value: 0.548%); type: functional
[18] = test system: OCI-Ly1; assay: Induction of apoptosis in human OCI-Ly1 cells assessed as late apoptotic cells at 10 uM measured after 24 hrs by Annexin V-FITC/ Propidium iodide staining based flow cytometry (reference value: 0.548%); type: functional
[19] = test system: HBL1; assay: Induction of apoptosis in human HBL1 cells assessed as increase in cleaved PARP level measured after 12 hrs by Western blot analysis; type: functional, cell-based
Outline: (§2)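 HBL1, TMD8 or OCI-LY1 cells were exposed to DMSO or compound for 12 h. Cleaved PARP and caspase-3 were probed by western blot with HRP-conjugated secondary antibodies and chemiluminescent detection. Each lane held 20−75 μg total protein.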

[20] = test system: HBL1; assay: Induction of apoptosis in human HBL1 cells assessed as increase in cleaved caspase 3 level measured after 12 hrs by Western blot analysis; type: functional, cell-based; outline: as §2
[21] = test system: OCI-Ly1; assay: Induction of apoptosis in human OCI-Ly1 cells assessed as increase in cleaved PARP level at 2 to 5 uM measured after 12 hrs by Western blot analysis; type: functional, cell-based; conditions: dose 2-5 µM; outline: as §2
[22] = test system: OCI-Ly1; assay: Induction of apoptosis in human OCI-Ly1 cells assessed as increase in cleaved caspase 3 level at 2 to 5 uM measured after 12 hrs by Western blot analysis; type: functional, cell-based; conditions: dose 2-5 µM; outline: as §2
[23] = Half life in CD-1 mouse at 10 mg/kg, po by LC-MS/MS analysis; type: ADME, organism-based; conditions: in vivo; outline: as §1
[24] = AUC (0 to t) in CD-1 mouse at 1 mg/kg, iv by LC-MS/MS analysis; type: ADME, organism-based; parameters: dose 1 mg/kg; conditions: in vivo; outline: as §1
[25] = Apparent volume of distribution in CD-1 mouse at 1 mg/kg, iv by LC-MS/MS analysis; type: ADME, organism-based; conditions: in vivo, read-out: Vz; outline: as §1
[26] = Oral bioavailability in CD-1 mouse at 10 mg/kg by LC-MS/MS analysis; type: ADME, organism-based; conditions: in vivo
Outline: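 Male ICR (CD-1) mice (n = 9). Compound formulated in 5% DMSO + 5% Tween-80 in 90% saline and dosed 10 mg/kg po, 1 mg/kg ip or 1 mg/kg iv. Blood drawn from the jugular vein at set time points and held on ice. Plasma separated by centrifugation and stored at −80 °C before parameter derivation.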

[27] = Toxicity in NCG mouse xenografted with human TMD8 cells assessed as emaciation at 30 mg/kg/day, ip measured for 13 days; conditions: in vivo, 312 h
[28] = Toxicity in NCG mouse xenografted with human TMD8 cells assessed as body weight loss at 30 mg/kg/day, ip measured for 13 days; conditions: in vivo, 312 h

COc1ccc(OC)c(NC(=O)c2sc(=S)n(-c3ccc(C(F)(F)F)cc3)c2NC(=O)CCl)c1
clearance [1]: 14.1 mL/min/kg | concentration at 312 h [2]: 1130 ng/g | viability at 10 µM [3]: 6.11% | Activity [4]: 42.1% | Activity [5]: 57.8% | Activity [6]: 17.3% | Activity [7]: 1.94% | Activity [8]: 1.8% | Activity [9]: 1.04% | viability at 10 µM [10]: 3.65% | Activity [11]: 58.9% | Activity [12]: 2.54% | Activity [13]: 0.048% | Activity [14]: 0.422% | Activity [15]: 1.87% | Activity [16]: 1.6% | Activity [17]: 0.774% | Activity [18]: 1.53% | Activity [19]: Dose-Dependent Effect | Activity [20]: Dose-Dependent Effect | Activity [21]: inactive | Activity [22]: inactive | half-life [23]: 2.83 h | AUC(0-t) [24]: 1010 ng·h/mL | Vd [25]: 4.82 L/kg | bioavailability [26]: 110% | Activity [27]: Non-Toxic | Activity [28]: Non-Toxic
